Experimental data reported in ChEMBL document CHEMBL3632598, “Stereospecific inhibition of nitric oxide production in macrophage cells by flavanonols: Synthesis and the structure-activity relationship” (Bioorg Med Chem, 2015).
Structures can show the parent of a compound that is named as a salt.

How the values were obtained:
[1] = Antioxidant activity assessed as DPPH radical scavenging activity after 30 mins by spectrophotometry; assay type: physicochemical
RAW264.7 [2] = assay: Antiinflammatory activity in mouse RAW264.7 cells assessed as inhibition of LPS-induced nitric oxide production at 100 uM pre-incubated for 2 hrs before LPS stimulation for 16 hrs by Griess method; assay type: functional
Method in brief: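 RAW 264.7 cells (1.6 × 10^6 cells/mL) in F-12 Ham medium with 10% FBS, glutamate and penicillin-streptomycin. Compounds were given as DMSO stock diluted 1:100 in medium, final 100 µM, and concentration was checked by UV absorbance. After 2 h at 37 °C, LPS was added to a final 100 ng/mL and cells were incubated 16 h. Aminoguanidine was the positive control; mean ± S.D., n = 3.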

RAW264.7 [3] = assay: Cytotoxicity against mouse RAW264.7 cells assessed as cell viability at 100 uM pre-incubated for 2 hrs before LPS stimulation for 16 hrs followed by 4 hrs incubation by alamar blue assay; assay type: cell-based; conditions: raw264.7, 100 µM
Method in brief: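 Viability was read on the RAW 264.7 cells left after supernatant removal in the LPS/NO assay (100 µM compound, 2 h pre-incubation, LPS 100 ng/mL for 16 h). AlamarBlue was added and plates were incubated 4 h at 37 °C. Absorbance was read at 570 nm (reference 655 nm).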

Row | SMILES | EC50 [1] | inhibition at 100 µM (RAW264.7 [2]) | Activity (RAW264.7 [3])
1 | O=C1c2c(O)cc(O)cc2O[C@H](c2ccc(O)cc2O)[C@H]1O [DIHYDROMORIN] | > 100 µM | < 10% | –
2 | O=C1c2c(O)cc(O)cc2O[C@H](c2cc(O)cc(O)c2)[C@H]1O | > 100 µM | < 10% | –
3 | O=C1c2c(O)cc(O)cc2O[C@@H](c2ccc(O)cc2O)[C@@H]1O | > 100 µM | < 10% | –
4 | COc1cc(OC)cc([C@@H]2Oc3cc(O)cc(O)c3C(=O)[C@H]2O)c1 | > 100 µM | < 10% | –
5 | O=C1c2c(O)cc(O)cc2O[C@H](c2ccccc2O)[C@H]1O | > 100 µM | 40% | Non-toxic
6 | O=C1c2c(O)cc(O)cc2O[C@H](c2ccc(O)c(O)c2)[C@H]1O [(+)-TAXIFOLIN] | 13.9 µM | < 10% | –
7 | O=C1c2c(O)cc(O)cc2O[C@H](c2ccccc2)[C@H]1O [PINOBAKSIN] | > 100 µM | < 10% | –
8 | COc1ccc(OC)c([C@@H]2Oc3cc(O)cc(O)c3C(=O)[C@H]2O)c1 | > 100 µM | < 10% | –
9 | O=C1c2c(O)cc(O)cc2O[C@H](c2cc(O)ccc2O)[C@H]1O | 24.5 µM | 30% | Non-toxic
10 | COc1cccc([C@@H]2Oc3cc(O)cc(O)c3C(=O)[C@H]2O)c1 | > 100 µM | < 10% | –
11 | COc1ccccc1C1Oc2cc(O)cc(O)c2C(=O)C1O (racemic) | > 100 µM | < 10% | –
12 | O=C1c2c(O)cc(O)cc2O[C@H](c2cccc(O)c2)[C@H]1O | > 100 µM | 35% | Non-toxic
13 | N=C(N)NN [PIMAGEDINE HYDROCHLORIDE] | – | 72% | –
14 | O=C1c2c(O)cc(O)cc2O[C@@H](c2ccccc2)[C@@H]1O | > 100 µM | < 10% | –
15 | O=C1c2c(O)cc(O)cc2O[C@@H](c2ccc(O)cc2)[C@@H]1O | > 100 µM | < 10% | –
16 | COc1cc(OC)cc([C@H]2Oc3cc(O)cc(O)c3C(=O)[C@@H]2O)c1 | > 100 µM | < 10% | –
17 | O=C(O)c1cc(O)c(O)c(O)c1 | 10 µM | – | –
18 | O=C1c2c(O)cc(O)cc2O[C@@H](c2cc(O)ccc2O)[C@@H]1O | 25.4 µM | < 15% | Non-toxic

Row | SMILES | EC50 [1] | inhibition at 100 µM (RAW264.7 [2]) | Activity (RAW264.7 [3])
19 | O=C1c2c(O)cc(O)cc2O[C@@H](c2cc(O)cc(O)c2)[C@@H]1O | > 100 µM | < 10% | –
20 | COc1cccc([C@H]2Oc3cc(O)cc(O)c3C(=O)[C@@H]2O)c1 | > 100 µM | < 10% | –
21 | COc1ccc([C@H]2Oc3cc(O)cc(O)c3C(=O)[C@@H]2O)cc1 | > 100 µM | < 10% | –
22 | COc1ccc([C@@H]2Oc3cc(O)cc(O)c3C(=O)[C@H]2O)cc1 | > 100 µM | < 10% | –
23 | O=C1c2c(O)cc(O)cc2O[C@H](c2cccc(O)c2O)[C@H]1O | 12.5 µM | 70% | Non-toxic
24 | O=C1c2c(O)cc(O)cc2O[C@@H](c2ccccc2O)[C@@H]1O | > 100 µM | < 15% | Non-toxic
25 | O=C1c2c(O)cc(O)cc2O[C@@H](c2ccc(O)c(O)c2)[C@@H]1O | 12.6 µM | < 10% | –
26 | O=C1c2c(O)cc(O)cc2O[C@@H](c2cccc(O)c2)[C@@H]1O | > 100 µM | < 15% | Non-toxic
27 | O=C1c2c(O)cc(O)cc2O[C@H](c2ccc(O)cc2)[C@H]1O [DIHYDROKAEMPFEROL] | > 100 µM | < 10% | –
28 | COc1cccc(OC)c1C1Oc2cc(O)cc(O)c2C(=O)C1O (racemic) | > 100 µM | < 10% | –
29 | COc1ccc(OC)c([C@H]2Oc3cc(O)cc(O)c3C(=O)[C@@H]2O)c1 | > 100 µM | < 10% | –
30 | COc1ccc([C@H]2Oc3cc(O)cc(O)c3C(=O)[C@@H]2O)c(OC)c1 | > 100 µM | < 10% | –
31 | COc1ccc(C2Oc3cc(O)cc(O)c3C(=O)C2O)cc1OC (racemic) | > 100 µM | < 10% | –
32 | COc1ccc([C@@H]2Oc3cc(O)cc(O)c3C(=O)[C@H]2O)c(OC)c1 | > 100 µM | < 10% | –
33 | COc1cccc([C@H]2Oc3cc(O)cc(O)c3C(=O)[C@@H]2O)c1OC | > 100 µM | < 10% | –
34 | O=C1c2c(O)cc(O)cc2O[C@@H](c2cccc(O)c2O)[C@@H]1O | 13.2 µM | 45% | Non-toxic
35 | COc1cccc([C@@H]2Oc3cc(O)cc(O)c3C(=O)[C@H]2O)c1OC | > 100 µM | < 10% | –
